This note sets out measurements from ChEMBL document CHEMBL4308845, “Allosteric Activation of Striatal-Enriched Protein Tyrosine Phosphatase (STEP, PTPN5) by a Fragment-like Molecule” (J Med Chem, 2019).

Test [1] addresses T1, Tyrosine-protein phosphatase non-receptor type 1 (Homo sapiens) (UniProt P18031).
T1 sequence (whole entry): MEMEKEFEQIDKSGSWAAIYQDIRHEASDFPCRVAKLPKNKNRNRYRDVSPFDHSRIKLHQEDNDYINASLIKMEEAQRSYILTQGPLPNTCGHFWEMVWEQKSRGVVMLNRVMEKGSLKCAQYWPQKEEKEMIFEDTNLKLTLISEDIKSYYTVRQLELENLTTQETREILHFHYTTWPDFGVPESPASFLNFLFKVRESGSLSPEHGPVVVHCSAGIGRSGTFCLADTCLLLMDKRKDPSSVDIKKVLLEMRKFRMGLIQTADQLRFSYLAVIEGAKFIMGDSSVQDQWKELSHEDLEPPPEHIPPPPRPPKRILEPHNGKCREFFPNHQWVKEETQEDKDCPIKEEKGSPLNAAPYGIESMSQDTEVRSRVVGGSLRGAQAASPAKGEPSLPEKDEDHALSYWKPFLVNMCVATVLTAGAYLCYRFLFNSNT
Put plainly: Binding affinity to human PTP1B by 1H,15N TROSY NMR spectral analysis.

Test [2] concerns the target T2, Tyrosine-protein phosphatase non-receptor type 2 (Homo sapiens) (UniProt P17706).
T2 sequence (whole entry): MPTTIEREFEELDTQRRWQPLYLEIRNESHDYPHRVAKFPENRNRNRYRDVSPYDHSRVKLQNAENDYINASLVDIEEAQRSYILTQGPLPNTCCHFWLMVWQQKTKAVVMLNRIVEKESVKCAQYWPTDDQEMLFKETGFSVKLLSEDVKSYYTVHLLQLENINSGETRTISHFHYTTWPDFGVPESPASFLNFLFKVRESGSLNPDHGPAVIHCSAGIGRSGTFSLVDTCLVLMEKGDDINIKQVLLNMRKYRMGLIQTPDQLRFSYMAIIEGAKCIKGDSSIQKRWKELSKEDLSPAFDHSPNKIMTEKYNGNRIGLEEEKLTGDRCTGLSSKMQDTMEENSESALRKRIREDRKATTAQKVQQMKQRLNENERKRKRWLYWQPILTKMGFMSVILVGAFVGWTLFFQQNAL
Briefly: Activation of human TCPTP (2 to 345 residues) at 500 uM using biotin-Ahx-EDT-pY-Y-RKG-amide as substrate measured after 2 hrs by AlphaLISA assay. The method, boiled down: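 In-house TC-PTP (2−345) at 500 pM final, preincubated 10 min at 24 °C with compound (up to 500 μM), then EDT-pY-Y-RKG-amide substrate (1.4 μM final); 1.5 h at 24 °C, stopped with 200 μM orthovanadate. Competition AlphaScreen with biotin-Ahx-EDT-pY-Y-RKG-amide (2.5 nM) and antibody 4G10 (500 pM), 2 h at 24 °C. Quantified from on-plate standard curve.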

The target of test [3] is T1, Tyrosine-protein phosphatase non-receptor type 1 (Homo sapiens). Put plainly: Activation of human PTP1B (1 to 405 residues) at 500 uM preincubated for 10 mins followed by EDT-pY-Y-RKG-amide substrate addition and measured after 1.5 hrs by AlphaLISA assay. Put shortly: (§1)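 In-house PTP1B (1−405) at 500 pM final, preincubated 10 min at 24 °C with compound (up to 500 μM), then EDT-pY-Y-RKG-amide (1.4 μM final) or pFYN (20 μM final) added; 1.5 h at 24 °C, humidified. Stopped with 200 μM orthovanadate. Competition AlphaScreen using biotin-Ahx-EDT-pY-Y-RKG-amide (2.5 nM), anti-pTyr antibody 4G10 (500 pM), beads (5 μg/mL each), 2 h at 24 °C. Read against on-plate substrate standard curve.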
(Alpha assays give light when donor and acceptor beads are brought close together.)

In test [4] the target is T3, Tyrosine-protein phosphatase non-receptor type 5 (Homo sapiens, UniProt P54829).
T3 sequence (P54829 whole entry): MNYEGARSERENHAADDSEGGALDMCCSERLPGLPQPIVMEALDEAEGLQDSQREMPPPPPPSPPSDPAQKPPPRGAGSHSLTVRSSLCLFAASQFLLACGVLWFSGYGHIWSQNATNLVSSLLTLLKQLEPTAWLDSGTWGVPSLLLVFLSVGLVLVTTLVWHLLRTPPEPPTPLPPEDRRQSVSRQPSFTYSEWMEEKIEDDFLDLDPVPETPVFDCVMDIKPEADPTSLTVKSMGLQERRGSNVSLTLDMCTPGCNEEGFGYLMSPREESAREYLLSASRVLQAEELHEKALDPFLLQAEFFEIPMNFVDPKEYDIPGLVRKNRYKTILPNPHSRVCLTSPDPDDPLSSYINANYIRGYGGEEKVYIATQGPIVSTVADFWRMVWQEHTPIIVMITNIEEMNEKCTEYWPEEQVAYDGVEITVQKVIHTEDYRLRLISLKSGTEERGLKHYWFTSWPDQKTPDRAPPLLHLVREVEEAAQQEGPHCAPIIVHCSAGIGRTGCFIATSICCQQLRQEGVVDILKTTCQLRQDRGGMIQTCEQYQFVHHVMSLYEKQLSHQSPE
Put plainly: Binding affinity to human 15N-labeled STEP PTP domain (281 to 563 residues) expressed in Escherichia coli OD2 by 1H,15N TROSY NMR spectral analysis. The method, boiled down: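 40 μM ¹⁵N-labeled STEP PTP domain (expressed in ¹⁵N OD2 medium) in 20 mM Tris-d11, 100 mM NaCl, 1 mM TCEP, pH 7.4, 8% D₂O, with 500 μM ligand and 1% DMSO-d₆ at 298 K. 2D spectra of 192 transients were compared by hand with the protein reference spectrum.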

For test [5], the species on record is Homo sapiens. Put plainly: Activation of human STEP46 (197 to 565 residues) expressed in Escherichia coli BL21(DE3) using biotin-pFyn peptide substrate after 60 mins by AlphaLISA assay. The method, boiled down: (§2)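 STEP46 (50 nM final) with biotinylated pFyn peptide (20 nM final) and compound in 1% DMSO, 60 min at room temperature in the dark. Detection by anti non-phospho Src/Tyr416 antibody in stop buffer containing 10 μM orthovanadate, plus protein A acceptor and streptavidin donor beads, 15 min each. % CTL computed against enzyme (100%) and no-enzyme (0%) controls.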

The species named for test [6] is Homo sapiens. Put plainly: Activation of human STEP46 (197 to 565 residues) expressed in Escherichia coli BL21(DE3) at 100 uM using biotin-pFyn peptide substrate after 60 mins by AlphaLISA assay relative to control. Put shortly:
as §2

In test [7] the target is T1, Tyrosine-protein phosphatase non-receptor type 1 (Homo sapiens). Put plainly: Activation of human PTP1B (1 to 405 residues) at 500 uM preincubated for 10 mins followed by pFYN substrate addition and measured after 1.5 hrs by AlphaLISA assay. The method, boiled down: as §1
Test [8] addresses T4, Tyrosine-protein phosphatase non-receptor type 5 (Homo sapiens) (UniProt P54829).
T4 sequence (whole entry): T3 sequence (P54829 whole entry)
Briefly: Activation of human STEP PTP domain (281 to 563 residues) expressed in Escherichia coli BL21(DE3) assessed as ratio of Kcat to Km at 500 uM using pFyn peptide substrate after 60 mins by RapidFire MS/MS assay (reference value: 400 +/- 20 /M/s).

Active and inactive are the calls of the source. The calls are words filed in the database; no cut-off is given here.

With `N=C(N)Nc1cc(C2CCNCC2)cc(C(F)(F)F)c1`, the outcome in test [1], in test [2], in test [3] and in test [7] was inactive. This molecule also returned a Kd in test [4] of 38 µM. Moreover, the Activity entry in the test filed under Homo sapiens [5] was “Dose-dependent effect”; in the test filed under Homo sapiens [6] it was 33%. Moreover, the Ratio in test [8] was found to be 650 M⁻¹ s⁻¹.

A word on the Kd: it is a measure of binding affinity in units of concentration. A high value points to a looser complex.
